Assay outcomes deposited in PubChem BioAssay by several laboratories.
NPY-Y1 PAM-ag = potentiates or activates human NPY-Y1 receptor; P25929; NPY-Y1 expressing cells, potentiator/agonist activation; activation, % at 3.6 µM; 220,000 tested, 0.37% active; AID 1304; in the data active means activation above about 33%, passing the limit was not always enough;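 further: cells stimulated with NPY at EC10 then isoproterenol at EC100; 0% = low agonist plus stimulus and 100% = saturating agonist plus stimulus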
NPY-Y2 antag = antagonists of human neuropeptide Y receptor Y2 | NPY-Y2 expressing cells, antagonist mode | inhibition, % at 2.7 µM | 140,000 tested, 0.99% active | AID 793; in the data active means inhibition above about 17%;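 further: 0% = vehicle with agonist challenge and 100% = reference antagonist with challenge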
Target sequence (P49146 whole entry, looked up): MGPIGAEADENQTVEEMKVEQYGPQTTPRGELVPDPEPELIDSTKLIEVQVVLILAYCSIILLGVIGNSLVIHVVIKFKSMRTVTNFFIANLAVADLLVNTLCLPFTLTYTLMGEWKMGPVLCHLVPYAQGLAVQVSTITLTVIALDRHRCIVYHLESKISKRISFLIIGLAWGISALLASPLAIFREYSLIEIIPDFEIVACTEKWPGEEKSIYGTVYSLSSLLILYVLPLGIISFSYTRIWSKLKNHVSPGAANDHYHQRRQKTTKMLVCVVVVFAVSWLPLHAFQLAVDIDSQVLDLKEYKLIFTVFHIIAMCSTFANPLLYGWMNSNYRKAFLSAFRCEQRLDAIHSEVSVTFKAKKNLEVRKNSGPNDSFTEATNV
NPY-Y2 PAM-ag = human NPY-Y2 potentiation or agonism, primary screen | cells expressing NPY-Y2, potentiator/agonist read-out | activation, % at 3.6 µM | 220,000 tested, 0.45% active; in the data active means activation above about 27%;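 further: cells stimulated with NPY near EC25 plus isoproterenol at EC100; 0% = vehicle plus submaximal agonist and 100% = vehicle plus saturating agonist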
INS promoter inh = TRM-6 insulin promoter activity inhibition; TRM-6 cells, insulin promoter-eGFP reporter, imaging; reporter expression induced with tamoxifen; AID 1273; inhibition, % at 2 µM; 130,000 tested, 0.9% active;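 active means inhibition above the mean plus 3 SD, with well images judged a real hit on visual review, cut at about 60% in these data, passing the limit was not always enough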
RAM network inh = blocks the yeast RAM network. AID 868. S. cerevisiae dse1pr::URA3 reporter, 5-FOA growth OD615, 2 d; analog-sensitive cbk1-as2 kinase mutant strain. 190,000 tested, 1.8% active. inhibition, % at 50 µM;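 active means inhibition above a set limit, 3 SD over mean compound inhibition, cut at about 8.4% in these data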;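 further: 0% = DMSO-only wells with no growth and 100% = 10 µM 1-NA-PP1 full growth; inhibition rescues growth on 5-FOA so higher OD means more RAM inhibition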
NPY Y1 blocker = blocks the human neuropeptide Y Y1 receptor. inhibition, % at 3.6 µM. P25929. HEK293-CNG Y1 cells, membrane potential fluorescence; NPY at EC95, then isoproterenol. 200,000 tested, 1% active;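 active means inhibition above the campaign mean inhibition of all tested compounds plus 3 SD, cut at about 20% in these data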;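 further: 0% = DMSO wells given NPY plus isoproterenol and 100% = isoproterenol alone without NPY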
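Benchmarks – high control isoproterenol alone, low control NPY with isoproterenol · Material – HEK293 Y1/CNG channel cell line · Times – dye 3 h, compound 60 min room temperature, stimulation 45 min · Probe or stimulus – NPY (25 nM), isoproterenol (1 µM), Ro 20-1724 (25 µM) · Evaluation – % inhibition of NPY effect · Signal – fluorescence, membrane potential probe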
NPY1 antag ctr = counter-screen for NPY-Y2 antagonists: human NPY-Y1 antagonism. shares compounds with NPY-Y2 antag. cell-based NPY-Y1 antagonism counterscreen. inhibition, % at 3.6 µM. 710 tested, 19% active. AID 1256; in the data active means inhibition above about 20%;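 further: cells challenged with NPY then isoproterenol with cAMP sensed through a CNG channel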
NPY-Y2 ant conf = confirmation of human neuropeptide Y receptor Y2 antagonists. shares compounds with NPY-Y2 antag. HEK293 NPY-Y2 CNG channel, membrane potential fluorescence. inhibition, % at 2.8 µM. 710 tested, 32% active. AID 1257;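 active means mean inhibition of triplicate wells above the hit cutoff set in the primary screen, cut at about 17% in these data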;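 further: 0% = DMSO with NPY challenge and 100% = BIIE0246 high control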
The depositor's hits bear a star; / = no result shown. Rows were chosen to be rich in hits. Some 3.8% of all compounds tested hit in one or more screens of this group.

SMILES	NPY-Y1 PAM-ag	NPY-Y2 antag	NPY-Y2 PAM-ag	INS promoter inh	RAM network inh	NPY Y1 blocker	NPY1 antag ctr	NPY-Y2 ant conf
O=S1(=O)C=C(SCc2ccc(F)cc2)Nc2ccccc21	-10	/	-2	-58	2	-2	/	/
Cc1ccc(CNC(=S)NCc2ccncc2)cc1	-7	/	-2	-21	1	-3	/	/
CCCn1c(-c2ccc(OC)cc2)nc2ccccc21	11	4	-10	/	0	7	/	/
N=C1C(c2ccccc2)=C(O)CN1c1ccccc1	16	/	4	/	0	2	/	/
CCCn1c(=O)c2ccccc2n2c(SCCOc3ccc(C)cc3)nnc12	-20	20*	-13	9	3	8	15	11
CC(C)C(=O)Nc1cccc(C(=O)Nc2ccccc2C(=O)O)c1	-3	1	-3	-38	1	6	/	/
O=C1C2CC=C(Cl)CC2C(=O)N1CC1Cc2ccccc2CO1 (stereo not given)	-5	28*	-26	/	-1	11	9	23*
Cc1ccc(-c2nc(=S)c3c(n2Cc2ccco2)CC(C)(C)OC3)cc1	-12	18*	1	54	2	17	21*	8
Cc1cccc(C(=O)N2CCC(=O)N(C(COCc3cccc(Cl)c3)Cc3ccccc3)CC2)c1 (stereo not given)	0	8	-11	-24	5	6	/	/
N=C1SC(CC(=O)Nc2ccccc2[N+](=O)[O-])C(=O)N1c1ccccc1 (stereo not given)	7	/	-19	/	/	/	/	/
CCOc1cc(/C=C/c2cc(C(=O)O)c3ccccc3n2)ccc1OC	-6	3	0	21	2	2	/	/
COc1cc(/C=N/NC(N)=O)ccc1OCC(=O)Nc1ccc(C)c(C)c1	-14	18*	-16	/	1	-1	11	34*
C=C(Cl)COc1ccc2c(CC)cc(=O)oc2c1	-4	2	-21	/	-1	3	/	/
Cc1c(C(=O)NCc2ccc3c(c2)OCO3)oc2ccc(Br)cc12	-30	22*	-24	19	7	9	14	12
COc1ccc(-c2csc(NC(=O)COc3ccc(N(C)S(=O)(=O)c4ccc(C)cc4)cc3)n2)cc1	-18	1	-14	-22	4	8	/	/
COC(=O)c1ccc(COC(=O)c2ccc(N(C)C)cc2)cc1	-46	20*	-5	16	5	8	4	10
O=[N+]([O-])c1ccc(CSc2nc3ccccc3o2)cc1	-11	1	12	/	2	5	/	/
Cc1snc(S(=O)(=O)/C(C#N)=N\Nc2ccccc2)c1C#N	26	4	-1	4	6	-3	/	/
CCCC[C@@H]1C[C@H]1[C@@H](NC(=O)c1cccs1)c1ccc(Cl)cc1	-46	18*	1	20	9.8*	2	13	17
Cc1c(C(=O)Nc2nc3ccccc3[nH]2)oc2ccc(Br)cc12	-6	19*	-19	/	3	-1	12	14
CCOC(=O)N1CCN(C(=O)C(NS(=O)(=O)c2cccc3nsnc23)c2ccccc2)CC1 (stereo not given)	15	-3	-8	14	0	5	/	/
COc1ccc(-c2cc(C(=O)Nc3c(Cl)cc(Cl)cc3Cl)c3ccccc3n2)cc1OC	-20	79*	-25	-56	2	10	152*	195*
O=C(O)c1ccccc1N/N=C/C1=C(N2CCOCC2)C(=C\c2ccccc2)/CC1	29	/	19	/	/	/	/	/
COCC(C)n1c(SCc2nc3ccccc3c(=O)[nH]2)nc2ccccc2c1=O (stereo not given)	16	/	-6	-8	1	5	/	/
CCCCCCCCCC(=O)NNC(=O)c1c(O)c2ccccc2n(CCC)c1=O	5	/	5	61	5	-4	/	/
Cc1cccc(-c2cc(C(=O)Nc3ccc4c(c3)OCCO4)c3ccccc3n2)c1	-76	26*	-34	3	4	3	26*	43*
